Screening data as filed in PubChem BioAssay.
RGS4 block: RGS4 inhibitors, primary screen, cell-based, HEK293 M3R inducible RGS4, calcium flux; Regulator of G-protein signaling 4 (Homo sapiens), P49798; Fluo-4 calcium flux; stronger effect = higher value; triggered by carbachol at its EC20; B-score at 10 µM; hit rate 0.45% among 310,000; AID 463165, 2010;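 active = B-score, a plate-corrected calcium signal, over three deviations above library mean, with baseline fluorescence within five deviations of library mean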;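 note: RGS4 expression induced by doxycycline in cells with stable M3 receptor; B-score is computed from the integrated fluorescence ratio over baseline after carbachol; higher B-score means a larger calcium signal and so more RGS4 inhibition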
MrgX1 antagonist: antagonists of human MrgX1 receptor, primary screen, HEK293 cells, Fluo-4 calcium flux. Mas-related G-protein coupled receptor member X1 (Homo sapiens), Q96LB2. BAM8-22 antagonism; stronger effect = lower value. B-score at 10 µM. hit rate 1.3% among 310,000. AID 588676, 2011;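 active = calcium-response B-score plate-corrected more than 3 library SD below zero, starting fluorescence within 5 deviations, no agonist response on first addition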;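 note: peak minus trough fluorescence over baseline after final BAM8-22 challenge near maximal dose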
Target sequence (Q96LB2 whole entry, looked up): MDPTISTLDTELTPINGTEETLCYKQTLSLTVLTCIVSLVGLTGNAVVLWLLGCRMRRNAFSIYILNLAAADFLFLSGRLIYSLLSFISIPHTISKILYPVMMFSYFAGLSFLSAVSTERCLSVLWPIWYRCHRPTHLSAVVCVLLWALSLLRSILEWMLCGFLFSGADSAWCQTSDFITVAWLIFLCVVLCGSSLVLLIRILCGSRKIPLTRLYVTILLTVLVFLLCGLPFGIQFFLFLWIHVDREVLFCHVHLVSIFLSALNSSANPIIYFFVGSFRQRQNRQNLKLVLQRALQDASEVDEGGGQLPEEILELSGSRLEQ
MrgX1 PAM: positive allosteric modulators of MrgX1, primary screen, HEK293 cells, Fluo-4 calcium flux; hit rate 0.63% among 310,000; B-score at 10 µM; Mas-related G-protein coupled receptor member X1 (Homo sapiens), Q96LB2; FDSS; stronger effect = higher value;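 active = plate-corrected calcium response at least 3 library SD above typical, normal starting fluorescence, not activating the receptor alone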;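 note: compound read alongside a low EC10 to EC30 dose of BAM8-22 agonist; peak minus trough fluorescence over baseline measured at the second addition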
RGS4 act: RGS4 potentiators or activators, primary screen, cell-based, HEK293 M3R inducible RGS4, calcium flux | carbachol calcium flux Fluo4; stronger effect = lower value | B-score at 10 µM | hit rate 0.92% among 310,000;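 active = B-score of the integrated calcium signal more than 4 SD below the library mean, with starting fluorescence not abnormally high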;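 note: negative B-score means reduced calcium response which marks RGS4 activation or potentiation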
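Reagent: ECmax carbachol challenge; Test system: M3R-expressing HEK293 line, RGS4 induced by doxycycline; Schedule: overnight RGS4 induction, 30 min dye load 37 °C, 20 min compound RT; Detection: calcium dye Fluo4 fluorescence; Read-out: Agonist-evoked peak-minus-minimum fluorescence over baseline, integrated ratio, B score.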
MrgX1 agonist: agonists of human MrgX1 receptor, primary screen, HEK293 cells, Fluo-4 calcium flux; Mas-related G-protein coupled receptor member X1 (Homo sapiens), Q96LB2; Fluo-4 calcium fluorescence, agonist mode; stronger effect = higher value; B-score at 10 µM; hit rate 0.44% among 310,000;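 active = calcium response B-score plate-corrected fluorescence ratio at least 3 library SD, with starting fluorescence B-score inside 5 SD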
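Test system: Stable human MrgX1 HEK293 cell line | Schedule: Overnight plating before 1 h dye loading | Read-out basis: Baseline-normalised fluorescence change ratio, B-scored | Detection: Kinetic calcium dye fluorescence, Fluo-4 NW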
Numbers without * were called inactive; i = inactive; · = no result shown. A selection: hits, their analogues and other compounds. The true share with any hit is near 3.5%.

SMILES	RGS4 block	MrgX1 antagonist	MrgX1 PAM	RGS4 act	MrgX1 agonist
O=C(NC(=S)NNC(=O)c1ccccc1O)c1ccco1	i	i	i	i	30*
COc1ccc(/C=C/C(=O)N(Cc2cccs2)C2CCS(=O)(=O)C2)cc1 (configuration not stated)	i	i	i	-7.5*	i
Cc1cc(=O)n2nc(N3CCCC(C(=O)N4CCc5ccccc54)C3)sc2n1 (configuration not stated)	i	i	i	-7.7*	i
Cc1c(C(=O)OCc2nc3scc(-c4ccccc4)c3c(=O)[nH]2)cccc1[N+](=O)[O-]	i	i	i	i	i
COc1ccc(C(=O)O)cc1S(=O)(=O)Nc1ccccc1Cc1ccccc1	i	·	·	i	·
CS(=O)(=O)N1N=C(c2ccc3nccnc3c2)CC1c1ccccc1 (configuration not stated)	i	i	6.5*	i	i
CC(C)Oc1cccc(-c2cc(C(=O)N3CCN(c4ncccn4)CC3)c3ccccc3n2)c1	i	i	i	-7.4*	i
O=C(Nc1ccc(Cl)cc1)[C@@H]1[C@@H]2C(=O)N(c3ccc(Cl)cc3Cl)C(=O)[C@@H]2[C@H]2C=CC=NN21	i	-5.1*	i	i	i
CC(OC(=O)c1ccc(=O)n(Cc2ccccc2)n1)C(=O)Nc1cccc(Cl)c1 (configuration not stated)	i	-5.3*	i	i	i
COc1ccc(CC(=O)Oc2ccc(C#N)cc2)cc1	i	i	i	i	i
O=C(CN1CCCC1)N1c2ccccc2Sc2ccc(C(F)(F)F)cc21	i	i	i	-8.1*	i
O=C(O)COc1ccc(C(NC(=O)c2c(F)cccc2F)NC(=O)c2c(F)cccc2F)cc1	i	i	i	i	i
O=C(CCNc1cccc(F)c1)c1cccc([N+](=O)[O-])c1	i	i	9.1*	i	i
O=C(CCC1CCCCC1)NCCN1C2=NC[C@@H](Cc3ccccc3)N2C[C@H]1Cc1ccc(O)cc1	i	i	i	-7.1*	i
CCN1C(=O)/C(=C\N(C)C)S/C1=N\S(=O)(=O)c1ccccc1	i	i	10*	i	i
N/C(=N\OC(=O)c1ccc(Cl)c(Cl)c1)c1cccnc1	i	i	i	i	i
CC(=O)Nc1ccc(S(=O)(=O)N2CCN(S(=O)(=O)c3ccc(F)c(F)c3F)CC2)cc1	i	i	i	i	i
CCN(CC)C(=O)Cn1cc(C(=O)C(=O)NCCc2c[nH]c3ccccc23)c2ccccc21	i	i	i	i	i
OC(CNC1CCCC1)COc1ccc(-c2ccccc2)cc1 (configuration not stated)	i	i	i	i	i
CC(=O)Nc1ccc(C)c(NS(=O)(=O)c2cccc(C(F)(F)F)c2)c1	i	i	i	i	i
N#Cc1cc(N)ccc1Sc1ccc(Cl)cc1	i	i	i	-7*	i
COc1cc(/C=C2\SC(N)=NC2=O)cc(Cl)c1O	i	i	i	i	30*
Oc1ccc(N=Nc2cccc(Cl)c2)cc1C=Nc1ccc(N2CCOCC2)cc1	8.7*	·	·	i	·
O=C(O)C(Cc1ccccc1)N1C(=O)/C(=C/c2ccccc2)SC1=S (configuration not stated)	i	i	i	i	i
CN(C)CCNc1oc(COc2ccc(Cl)cc2Cl)nc1C#N	i	-6.5*	i	i	i
CCN(CC)S(=O)(=O)c1ccc(N2CCCC2)c(NC(=O)C2CSC3(C)CCC(=O)N23)c1 (configuration not stated)	i	i	i	i	i
O=C(CN1C(=O)c2ccccc2C1=O)Nc1cccc(S(=O)(=O)Nc2ccccc2Cl)c1	i	i	i	i	i
